Assay results: ChEMBL document CHEMBL3352404, “Lower homologues of ahpatinin, aspartic protease inhibitors, from a marine Streptomyces sp” (J Nat Prod, 2014)
Starred links: 1 amine or outer side, 2 acyl side, 3 side chain; linkers in the order of their positions; H or OH if unused. Non-standard residues stand in square brackets, D forms with d. Residues, ends and D or L forms follow the SMILES beside them. *: point of attachment. Ahppa(3S,4S) = O=C(C[C@H](O)[C@H](Cc1ccccc1)N[*:1])[*:2]; Sta = CC(C)C[C@H](N)[C@@H](O)CC(=O)O; Isobutyryl = CC(C)C(=O)*; Propionyl = CCC(=O)*

Experiments:
[1] = target: Cathepsin B (Bos taurus, UniProt P07688); assay: Inhibition of bovine spleen cathepsin B using Z-Arg-Arg-AMC as substrate after 30 mins by fluorescence assay
In short: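 Enzyme stock 1 unit/mL in 50 mM MES pH 6.0 with 0.1% Brij-35, diluted 100-fold in the same buffer before use. Test sample was mixed with diluted enzyme and 25 μM Z-Arg-Arg-AMC (substrate solution in DMSO, pre-mixing level) and incubated 37 °C for 30 min. Released AMC was read by fluorescence, excitation 345 nm, emission 440 nm.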

[2] = Inhibition of porcine gastric mucosa pepsin using MOCAc-Ala-Pro-Ala-Lys-Phe-Phe-Arg-Leu-Lys (Dnp)-NH2 as substrate after 20 mins by fluorescence assay; parameters: species or system Sus scrofa
In short: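 Test solution in MeOH was diluted into 0.1 M ammonium formate buffer pH 3.0. Pepsin solution (1 μg/mL in the buffer) was added, then 10 μM fluorogenic substrate solution (pre-mixing level). The mixture was incubated 30 °C for 20 min. Released MOCAc-Ala-Pro-Ala-Lys-Phe was read by fluorescence, excitation 328 nm, emission 393 nm.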

Question: With CC(=O)N[C@H](C(=O)N[C@H](C(=O)N[C@@H](CC(C)C)[C@@H](O)CC(=O)N[C@@H](C)C(=O)N[C@@H](Cc1ccccc1)[C@@H](O)CC(=O)O)C(C)C)C(C)C (Ac-VV[Sta]A-{Ahppa(3S,4S)}) as the compound, how does the IC50 [1] read?
Answer: Its IC50 is 15 µM.

Question: What about the IC50 [2] of the same compound?
Answer: Its IC50 is 0.011 µM.

Question: With CC(C)C[C@H](NC(=O)[C@@H](NC(=O)[C@@H](NC(=O)C(C)C)C(C)C)C(C)C)[C@@H](O)CC(=O)N[C@@H](C)C(=O)N[C@@H](Cc1ccccc1)[C@@H](O)CC(=O)O (Isobutyryl-VV[Sta]A-{Ahppa(3S,4S)}) as the compound, how does the IC50 [1] read?
Answer: Its IC50 is 26 µM.

Question: For CC(C)C[C@H](NC(=O)[C@H](C)NC(=O)C[C@H](O)[C@H](CC(C)C)NC(=O)[C@@H](NC(=O)[C@@H](NC(=O)C(C)C)C(C)C)C(C)C)[C@@H](O)CC(=O)O (Isobutyryl-VV[Sta]A[Sta]-OH), which IC50 [1] is on record?
Answer: The IC50 was 29 µM.

Question: Which IC50 [1] does the source give for CCC(=O)N[C@H](C(=O)N[C@H](C(=O)N[C@@H](CC(C)C)[C@@H](O)CC(=O)N[C@@H](C)C(=O)N[C@@H](Cc1ccccc1)[C@@H](O)CC(=O)O)C(C)C)C(C)C (Propionyl-VV[Sta]A-{Ahppa(3S,4S)}) here?
Answer: The IC50 was 25 µM.

Question: And the IC50 [2]?
Answer: Its IC50 is 0.05 µM.

Question: Which results are given for CCC(=O)N[C@H](C(=O)N[C@H](C(=O)N[C@@H](CC(C)C)[C@@H](O)CC(=O)N[C@@H](C)C(=O)N[C@@H](CC(C)C)[C@@H](O)CC(=O)O)C(C)C)C(C)C (Propionyl-VV[Sta]A[Sta]-OH)?
Answer: IC50 [1]: 10 µM; IC50 [2]: 0.018 µM

Question: For CC(=O)N[C@H](C(=O)N[C@H](C(=O)N[C@@H](CC(C)C)[C@@H](O)CC(=O)N[C@@H](C)C(=O)N[C@@H](CC(C)C)[C@@H](O)CC(=O)O)C(C)C)C(C)C [ACETYLPEPSTATIN], which IC50 [1] is on record?
Answer: Its IC50 is 17 µM.

Question: What about the IC50 [2] of the same compound?
Answer: The IC50 was 0.011 µM.
